What was measured:
[1] = melting temperature; fluorescence melt of hairpins on a sequencing array, two-state fit, raised by 9.35 °C to match UV melts; settings: sodium 0.088 M
Outline: (§1)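 Two-state fits, bootstrapped, provided melting temperature and folding enthalpy from Cy3 fluorescence normalised to pre-quench Cy3 and to control constructs. Library hairpins with annealed Cy3 and quencher oligos were imaged on a sequenced MiSeq flow cell in 50 mM Na-HEPES pH 8.0, 25 mM NaCl, at 2.5 °C intervals up to 60 °C. Four replicates were combined with inverse-variance weighting. A 9.35 °C upward shift was applied to fitted temperatures to match UV melts.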

[2] = folding enthalpy; higher = less favourable; fluorescence melt of hairpins on a sequencing array, two-state fit; settings: sodium 0.088 M
Outline: as §1

Sequence	Tm [1] [°C]	folding enthalpy [2] [kcal/mol]
GTCAAAGGAAACTTTGGC (.(((((....))))).)	44.5	-29.9
GTCAACCGAAAGGTGAC (((.(((....))))))	55.7	-24.4
GTCAACGAAAGTTAAGAC ((((((....)))..)))	31.3	-19.2
GTCAACGAAAGTTCCGAC ((((((....)))..)))	20.9	-9.76
GTCAACGAAAGTTCGAC ((((((....))).)))	38.4	-25.7
GTCAACGGAAACGCTGAC ((((.((....)).))))	46.4	-35.8
GTCAAGACGAAAGTCGAC (((..(((....))))))	43.9	-13.7
GTCAAGCGAAAGCTGGAC (((.(((....))).)))	62.4	-29.4
GTCAATCGAAAGATGGAC (((.(((....))).)))	49.2	-25.5
GTCAATGAAAATTGAC ((((((....))))))	50.8	-31.7
GTCACACCGAAAGGTGAC (((..(((....))))))	41.1	-10.9
GTCACACGAAAGTGCGAC (((.(((....))).)))	55.6	-35.4
GTCACAGAAATGTGAC ((((((....))))))	56.8	-35.2
GTCACAGGAAACCGTGAC (((((.(....).)))))	49.1	-30.3
GTCACAGGAAACTATGAC ((((.((....)).))))	32	-20.1
GTCACAGGAAACTGTGGC (.(((((....))))).)	52.5	-32.8
GTCACCGAAAGGTTGGAC ((((((....)))..)))	31.1	-14.8
GTCACCGCGAAAGCGGAC (((..(((....))))))	26.5	-5.92
GTCACCGGAAACGACGAC (((..((....))..)))	31.1	-24.7
GTCACCGGAAACGATGAC ((((.((....)).))))	45.9	-33.5
GTCACCGGAAACGGCGAC (((.(((....))).)))	54.5	-40.6
GTCACGGGAAACCACGAC (((..((....))..)))	34.9	-23.6
GTCACTCGAAAGAGAGAC (((.(((....))).)))	50.5	-35.4

Sequence	Tm [1] [°C]	folding enthalpy [2] [kcal/mol]
GTCAGACGAAAGTCAGAC (((.(((....))).)))	53.6	-31.5
GTCAGCCGAAAGGCCGAC (((.(((....))).)))	55.8	-21.4
GTCAGCCGAAAGGCGAC (((.(((....))))))	61.5	-15
GTCAGCGAAAGCTAGGAC ((((((....)))..)))	40	-14.1
GTCAGGCCGAAAGGCGAC (((..(((....))))))	46.9	-18
GTCAGGCGAAAGCCCGAC (((.(((....))).)))	48.8	-23.2
GTCAGGGGAAACCTTGAC ((((.((....)).))))	47.2	-28.1
GTCAGTCCGAAAGGAGAC (((..(((....))))))	33.2	-15.6
GTCAGTCGAAAGACAGAC (((.(((....))).)))	51	-39.4
GTCAGTCGAAAGACGGAC (((.(((....))).)))	56.2	-33.3
GTCAGTGGAAACACCGAC (((.(((....))).)))	40.4	-26.9
GTCATAGCGAAAGCTGAC (((..(((....))))))	46.6	-22.8
GTCATCCGAAAGGACGAC (((.(((....))).)))	49.3	-36.4
GTCATCGAAAGATCTGAC ((((((....)))..)))	23.8	-10.9
GTCATCGAAAGATGAC ((((((....))))))	66.2	-31.2
GTCATCGAAAGATGGAC ((((((....))).)))	43.9	-17.6
GTCATCGAAAGATTGAC ((((((....))).)))	40.7	-26.9
GTCATGAAAATGAC (((((....)))))	50.1	-27.1
GTCATGCGAAAGCAAGAC (((.(((....))).)))	52.4	-29.6
GTCATGGGAAACTATGAC (((((.(....).)))))	45	-29.1
GTCATTGCGAAAGCAGAC (((..(((....))))))	33	-14.5
GTCATTGGAAACAATGAC (((((((....)))))))	58.3	-41.8
